Sampled rows, rich in hits. Any-hit rate of the full collection: about 1.8%.
Efflux pump mplx: inhibitors of Candida antifungal efflux pumps expressed in yeast | S. cerevisiae Candida pump triplex, Nile Red efflux | inhibition, % at 10 µM | hit rate 0.44% among 330,000 | AID 485275;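 active means plate passing quality check with inhibition over a set limit, or well fluorescence over plate mean plus 4 SD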;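 further: Nile Red retained in pooled yeast measured as flow cytometry median fluorescence; higher means more Nile Red kept so more efflux inhibition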
Statin myotox sup: protects C2C12 myotubes from simvastatin toxicity | ATP luminescence, 48 h; scaled: DMSO 0, geranylgeraniol control 100 | rescue of ATP level, % at 7.49 µM | hit rate 0.78% among 330,000 | AID 602340;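 active means mean ATP rescue above about 67%, or every replicate alone reaching that limit, limit read from the data, passing the limit was not always enough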;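 further: myotubes were challenged with 10 µM simvastatin during compound exposure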
Cneo AK release: causes C. neoformans cell lysis; adenylate kinase release luminescence, 4 h; normalised: neutral wells 0, clomiphene wells 100; lysis activity, % at 15 µM; hit rate 0.2% among 360,000; AID 651654;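 active means mean lysis activity across replicates of at least 80%, whatever share of replicates individually reach that level; inactive means mean lysis activity below 80%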
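Test system: log-phase Cryptococcus neoformans yeast cells; Quantity: yeast cell density of 5 × 10^6 cells/mL; Buffer or medium: YPD; Doses: single compound concentration per well; Timing: 4 h at 37 °C static, read 1 h later; Measured by: AK luminescence; Read-out basis: lysis from increased AK signal; Control set: Clomiphene as positive control.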
SUMO Mot1 rescue: inhibitors of SUMOylation pathway: yeast Mot1-301 growth rescue. hit rate 1% among 320,000. S. cerevisiae Mot1-301 growth rescue, ATP luminescence, 38.5C; percent above DMSO median, 100 means doubled. growth rescue, % at 18.8 µM;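 active means every valid replicate shows activation above 250% relative to neutral control wells; inactive means the rest, any valid replicate at or below 250%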
Cmpd fluor yeast: flagged as fluorescent in efflux inhibitor counter-screen | S. cerevisiae AD/pABC3, compound fluorescence, flow cytometry | AID 588517 | fluorescence ratio to DMSO, % at 10 µM | hit rate 4% among 1,700 | shares compounds with Efflux pump mplx;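 active means fluorescence ratio to DMSO above its plate's cutoff, the plate mean ratio plus 5 SD, cut at about 210% in these data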;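 further: unstained yeast with no Nile Red so the signal is compound autofluorescence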
CaMdr1 efflux inh: Candida Mdr1 efflux pump inhibition. shares compounds with Efflux pump mplx. AID 588518. hit rate 1% among 1,700. inhibition, % at 10 µM. S. cerevisiae AD/CaMDR1, Nile Red efflux, flow cytometry; in the data active means inhibition above about 26%;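 further: higher means more Nile Red retained so more efflux inhibition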
Cdr2 pump inh: inhibitors of Candida albicans Cdr2 efflux pump; shares compounds with Efflux pump mplx; AID 588520; S. cerevisiae AD/CaCDR2, Nile Red retention, flow cytometry; Nile Red retention ratio vs DMSO, % at 10 µM; hit rate 4% among 1,700; in the data active means Nile Red retention ratio vs DMSO above about 190%;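 further: higher ratio means more blocking of Cdr2 efflux of the dye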
Cdr1 pump inh: Candida Cdr1 efflux pump inhibition | shares compounds with Efflux pump mplx | S. cerevisiae AD/CaCDR1, Nile Red efflux, flow cytometry | inhibition, % at 10 µM | hit rate 1% among 1,700 | AID 588522;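 active means inhibition above the screen-wide mean plus twice its standard deviation, cut at about 32% in these data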
Large screens that a line does not name were inactive (follow-up assays come after a bar, where shown).

O=C(CO/N=C/c1cccc([N+](=O)[O-])c1)NC1CCCCC1	Efflux pump mplx 8.3 (no result: Statin myotox sup) | Cmpd fluor yeast inactive | CaMdr1 efflux inh inactive | Cdr2 pump inh inactive | Cdr1 pump inh inactive
Cc1c(C(=O)N2CCN(c3ccccc3)CC2)oc2c1C(=O)CC(C)(C)C2	none (no result: Statin myotox sup)
COc1cccc(-c2ccc3c(c2)O[C@H](CN(C)C)[C@H](C)CN([C@@H](C)CO)S3(=O)=O)c1	none (no result: Efflux pump mplx, SUMO Mot1 rescue)
COc1ccc(-n2c(Cc3cccn3C)nnc2SCC(=O)Nc2ccccc2F)cc1	none | Cmpd fluor yeast inactive | CaMdr1 efflux inh inactive | Cdr2 pump inh inactive | Cdr1 pump inh inactive
C=CCn1c(=N)c(C(=O)NCCCOC)cc2c(=O)n3cc(C)ccc3nc21	none (no result: Cneo AK release)
Nc1nnc(SCC(=O)NNC(=O)c2ccc(Cl)cc2)s1	Efflux pump mplx 93 | Cmpd fluor yeast inactive | CaMdr1 efflux inh inactive | Cdr2 pump inh inactive | Cdr1 pump inh inactive
O=C1/C(=C\c2ccco2)CCC/C1=C\c1ccco1	Efflux pump mplx 60 | Cmpd fluor yeast inactive | CaMdr1 efflux inh inactive | Cdr2 pump inh inactive | Cdr1 pump inh inactive
Cc1cc(C)n2c(SCC(=O)N(C)C3CCS(=O)(=O)C3)nnc2n1 (centres undefined)	Efflux pump mplx 0.6 | Cmpd fluor yeast inactive | CaMdr1 efflux inh inactive | Cdr2 pump inh inactive | Cdr1 pump inh inactive
Cc1cccc(NC(=O)c2nc[nH]c2C(=O)N[C@H](C)c2ccccc2)c1	Efflux pump mplx 0.9 | Cmpd fluor yeast inactive | CaMdr1 efflux inh inactive | Cdr2 pump inh inactive | Cdr1 pump inh inactive
CCC(C(=O)c1ccc(O)cc1)c1ccccc1 (centres undefined)	none
O=C(NN=C1CCC(c2ccccc2)CC1)c1cc2c(s1)CCCC2 (centres undefined)	none (no result: Statin myotox sup)
Cc1ccc(CN(C)C[C@H]2OCc3cn(nn3)CCCC(=O)N([C@H](C)CO)C[C@H]2C)cc1	none (no result: Efflux pump mplx, SUMO Mot1 rescue)
O=C(C1CCOCC1)N1C[C@@H]2[C@H](c3ccccc31)[C@@H](CO)N2Cc1ccccc1Cl	none (no result: Efflux pump mplx, SUMO Mot1 rescue)
Cc1occc1C(=O)NNC(=O)c1ccccc1F	Efflux pump mplx 1.1 (no result: Statin myotox sup, Cneo AK release) | Cmpd fluor yeast inactive | CaMdr1 efflux inh inactive | Cdr2 pump inh inactive | Cdr1 pump inh inactive
CC(=O)N1CCN(c2ccc(NC(=S)NC(=O)c3ccccc3)cc2)CC1	Efflux pump mplx 5.8 (no result: Statin myotox sup) | Cmpd fluor yeast inactive | CaMdr1 efflux inh inactive | Cdr2 pump inh inactive | Cdr1 pump inh inactive
COc1ccccc1CC(NC(C)=O)C(=O)NC1CCN(C(=O)c2ccc(C)cc2)CC1 (centres undefined)	none
COCCCn1c(=S)[nH]c2ccc(N3CCOCC3)cc2c1=O	Efflux pump mplx 1.4 | Cmpd fluor yeast inactive | CaMdr1 efflux inh inactive | Cdr2 pump inh inactive | Cdr1 pump inh inactive
COc1ccc(-n2c(SCC(=O)Nc3ncc(Cl)cc3Cl)nc3ccccc32)cc1	Efflux pump mplx 0.8 (no result: Statin myotox sup, Cneo AK release) | Cmpd fluor yeast inactive | CaMdr1 efflux inh inactive | Cdr2 pump inh inactive | Cdr1 pump inh inactive
CCOC(=O)c1c(C)[nH]c(C)c1S(=O)(=O)NCc1ccccc1OCC	none (no result: Cneo AK release)
Cn1cccc1/C=C1\SC(=S)N(CC(=O)O)C1=O	none (no result: Statin myotox sup)
C[C@H](NC(=O)C[C@@H]1C=C[C@@H](NC(=O)CN2CCOCC2)[C@H](CO)O1)c1ccccc1	none (no result: Efflux pump mplx, SUMO Mot1 rescue)
Cc1nnc(SCC(=O)NNC(=O)COc2ccc(Br)cc2)n1C	none
Cc1nc(CCNC(=O)C2CCC(=O)N(Cc3cccc(F)c3)C2)sc1C (centres undefined)	none
O=C(C[C@H]1CC[C@@H](NC(=O)Nc2cc(F)ccc2F)[C@@H](CO)O1)NCc1ccccn1	none (no result: Efflux pump mplx, SUMO Mot1 rescue)
Cc1cc(Cl)c2oc(C(=O)NCC(C)(C)N3CCOCC3)c(C)c2c1	Efflux pump mplx 0.6 | Cmpd fluor yeast inactive | CaMdr1 efflux inh inactive | Cdr2 pump inh inactive | Cdr1 pump inh inactive
N#Cc1nc(COc2ccccc2)oc1N1CCCC1	none
O=C(O)C(Cc1c[nH]c2ccccc12)NS(=O)(=O)c1cccc2nsnc12 (centres undefined)	Efflux pump mplx 24 (no result: Statin myotox sup, Cneo AK release) | Cmpd fluor yeast inactive | CaMdr1 efflux inh inactive | Cdr2 pump inh inactive | Cdr1 pump inh inactive
Cc1ccc(CN(Cc2cccnc2)C(=O)CN2C(=O)COc3ccccc32)o1	Efflux pump mplx 5.9 | Cmpd fluor yeast inactive | CaMdr1 efflux inh inactive | Cdr2 pump inh inactive | Cdr1 pump inh inactive
CC(C)C(=O)N1CCC2(CC1)Oc1ccc(Cl)cc1C(=O)C21CC(c2ccc(Cl)cc2)=NO1 (centres undefined)	none | Cmpd fluor yeast inactive | CaMdr1 efflux inh inactive | Cdr2 pump inh inactive | Cdr1 pump inh inactive
COc1ccc(NC(=S)NC2CC3CCC2C3)c(OC)c1 (centres undefined)	none
NC(=O)NOCc1ccccc1	none (no result: Statin myotox sup, Cneo AK release)
COc1ccc(NC2CC(=O)N(c3cc([N+](=O)[O-])ccc3C)C2=O)cc1 (centres undefined)	Efflux pump mplx 1.1 (no result: Statin myotox sup, Cneo AK release) | Cmpd fluor yeast inactive | CaMdr1 efflux inh inactive | Cdr2 pump inh inactive | Cdr1 pump inh inactive
O=C(NCCO)/C(=C\c1ccc(Br)cc1)NC(=O)c1cccs1	Efflux pump mplx 7.5 (no result: Statin myotox sup, Cneo AK release) | Cmpd fluor yeast inactive | CaMdr1 efflux inh inactive | Cdr2 pump inh inactive | Cdr1 pump inh inactive
O=C1CCCC2=C1C(Cc1ccccc1)C1=C(CCCC1=O)O2	none
Cc1cc(=O)[nH]c(SCC(=O)NC2CCCc3ccccc32)n1 (centres undefined)	none (no result: Statin myotox sup)
O=C(CC1Sc2ccccc2NC1=O)Nc1cccnc1 (centres undefined)	none (no result: Statin myotox sup, Cneo AK release)
O=C(O)CC1c2ccccc2CCN1S(=O)(=O)c1cccs1 (centres undefined)	Efflux pump mplx 2.2 | Cmpd fluor yeast inactive | CaMdr1 efflux inh inactive | Cdr2 pump inh inactive | Cdr1 pump inh inactive
O=C(NCc1ccc(Cl)cc1)N1CCc2ccccc2C1	Efflux pump mplx 1.3 | Cmpd fluor yeast inactive | CaMdr1 efflux inh inactive | Cdr2 pump inh inactive | Cdr1 pump inh inactive
Cc1ccc(/C=C2\CCC3=C2OC(N)=C(C#N)C3c2ccc(C)cc2)cc1 (centres undefined)	Efflux pump mplx 3.6 | Cmpd fluor yeast inactive | CaMdr1 efflux inh inactive | Cdr2 pump inh inactive | Cdr1 pump inh inactive
CC(C)CC(C(=O)OCC(=O)Nc1cccc(Cl)c1)N1C(=O)C2CC=CCC2C1=O (centres undefined)	Efflux pump mplx 2.7 (no result: Statin myotox sup, Cneo AK release) | Cmpd fluor yeast inactive | CaMdr1 efflux inh inactive | Cdr2 pump inh inactive | Cdr1 pump inh inactive
CC(=O)N(C)c1ccc(NC(=S)NC(=O)/C=C/c2ccco2)cc1	Efflux pump mplx 0.6 | Cmpd fluor yeast inactive | CaMdr1 efflux inh inactive | Cdr2 pump inh inactive | Cdr1 pump inh inactive
O=C(NCCS(=O)(=O)N1CCc2ccccc2C1)c1ccccc1	none
N#CCC(=O)N/N=C/c1cccc(Oc2ccccc2)c1	none (no result: Statin myotox sup, Cneo AK release)
COc1ccc(Br)cc1C(=O)Nc1cccc2ncccc12	none (no result: Statin myotox sup, Cneo AK release)
Cc1ccccc1NC(=O)c1c(C)cc(=O)oc1C	none
Cc1ccccc1C(=O)N1N=C(c2ccc(NS(C)(=O)=O)cc2)CC1c1cccs1 (centres undefined)	none
